Screening data from PubChem BioAssay.
Only a sample is shown.
PGC1a acetyl up: raises PGC1a acetylation signal in U2OS cells | U2OS PGC1a acetylation AlphaScreen, overnight | activation, % at 15.6 µM | 350,000 tested, 0.21% active;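 active = every replicate reaching activation of at least 50%, whatever the mean replicate activation; inconclusive = replicates that disagree or another doubt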;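 note: hits raise the AlphaScreen acetylation signal above neutral controls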
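detection = AlphaScreen lysate read | assay system = U2OS cells expressing flag-PGC1a plus GCN5 | input = 7000 cells/well | dosing = one concentration | times = compound overnight at 37 °C, each detection step 1 h RT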
Hep G6PC suppr: PGC-1a acetylation activators affecting G6PC expression in hepatocytes | G6PC suppression (normalized activity, % of positive control; higher = more suppression), % at 26 µM | shares compounds with PGC1a acetyl up | primary mouse hepatocytes, G6PC mRNA qPCR, forskolin | 240 tested, under 10 active | AID 743463;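 active = dose curves showing G6PC suppression whose half-maximal dose is at most twice the top valid dose; inconclusive = flat curves with moderate negative activity, or unreliable fits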;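 note: G6PC expression relative to GAPDH housekeeping gene as delta delta Ct; 0% = median of neutral control wells and 100% = median of positive control wells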
PCK1 hep suppr: PGC-1a acetylation activators affecting PCK1 expression in hepatocytes | primary mouse hepatocytes, PCK1 mRNA qPCR, forskolin-stimulated | PCK1 expression decrease, unspecified at 26 µM | shares compounds with PGC1a acetyl up | 230 tested, under 10 active;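 active = compounds lowering PCK1 expression whose fitted half-maximal concentration is at most twice the top tested dose; inconclusive = flat fit with moderate opposite-direction effect, or poor fit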;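 note: values are delta delta Ct of PCK1 relative to GAPDH; higher delta delta Ct means lower PCK1 expression so positive values indicate hits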
Hep PGC-1a down: PGC-1a acetylation activators affecting PGC-1a expression in hepatocytes; max activity (PGC-1a expression decrease), %; primary mouse hepatocytes, PGC-1a mRNA qPCR, forskolin; top dose 26 µM; shares compounds with PGC1a acetyl up; 240 tested, under 10 active; AID 743467;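 active = compound lowering PGC-1a expression with fitted half-maximal concentration at most twice its top tested dose; inconclusive = flat curve with moderate opposite-direction effect, or poor fit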;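 note: 0% = neutral control wells median and 100% = positive control wells median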
Numbers without * were called inactive; i = inactive; ? = inconclusive; · = no result shown; [ ] = another dose, or the depositor's remark.

SMILES	PGC1a acetyl up	Hep G6PC suppr	PCK1 hep suppr	Hep PGC-1a down
CCOC(=O)C1CCCN(S(=O)(=O)c2ccc3c(c2)NC(=O)CO3)C1 (configuration not stated)	92.1*	-22.9	·	?
CCOc1ccnc(OCC)c1Br	-44.5	·	·	·
CNC(=O)COC(=O)c1cc(-c2ccco2)nc2ccccc12	-45.7	·	·	·
CC(=O)c1cccc(N(C(=O)c2cnccn2)C(C(=O)NCc2ccccc2)c2ccco2)c1 (configuration not stated)	96.0*	44.6	129	188.1
C[C@H]1CN([C@@H](C)CO)C(=O)c2cc(-c3cccc(C(=O)N(C)C)c3)cnc2O[C@@H]1CN(C)S(=O)(=O)c1ccc(F)cc1	-21.4	·	·	·
CC(C)(C)c1ccc(CCC2OCC(C[N+]3(C)CCOCC3)O2)cc1 (configuration not stated)	-73.3	·	·	·
COc1ccc(S(=O)(=O)N2CCOCC2)cc1NC(=O)CCNC(=O)c1ccc(Cl)cc1	75.9*	2.9	48.9	?
NC(=O)C1CCCc2c1[nH]c1ccc(Cl)cc21 (configuration not stated)	·	1.2	-2.98	10.6
COC1=CC(=O)c2c(ccc3ncnc(N)c23)C1=O	-66.1	·	·	·
COc1ccc(OC)c(NC(=O)CSc2nnc(-c3cccnc3)s2)c1	85.4*	-9.0	-11.4	54.8
Cc1cc(N)c2cc(NC(=O)/C=C/c3ccccc3Cl)ccc2n1	-80.4	·	·	·
CCCN(C)C[C@@H]1Oc2cc(C#C[C@H](C)O)ccc2S(=O)(=O)N([C@H](C)CO)C[C@@H]1C	-50.2	·	·	·
COc1cc(-c2cnc3c(NC(C)=O)cc(-c4ccccc4CN(C)C)cn23)cc(OC)c1OC	?	505.4	84.1	54.6
COC(=O)[C@H](Cc1ccccc1)N(C)S(=O)(=O)c1cccc(S(=O)(=O)N(C)[C@@H](Cc2ccccc2)C(=O)OC)c1	?	-82.5	·	?
COc1ccc(Cl)cc1NC(=O)CN1CCC(n2nnc3cc(C)ccc32)CC1	-51.5	·	·	·
Cc1ccc(NC(=O)c2ccc(NCC3CCCO3)c([N+](=O)[O-])c2)cc1Cl (configuration not stated)	-43.3	·	·	·
Cc1cc(C(=O)OCC(=O)N(C)c2ccccc2)ccc1[N+](=O)[O-]	-52.4	·	·	·
Cc1cccc(COc2ccc(/C=C3/C(=O)N(C)C(=S)N3C)cc2)c1	-70.6	·	·	·
COc1ccc2c(c1)c(CC(=O)OCC(N)=O)c(C)n2C(=O)c1ccc(Cl)cc1	-45.3	·	·	·
COc1cc(NC(=O)c2cccs2)c(OC)cc1NC(=O)CCC(=O)Nc1ccc2ncccc2c1	366.0*	188.8	?	?
COc1cc(NC(=O)CCN2CCN(C)CC2)cc(OC)c1	-49.9	·	·	·
Cc1ccccc1-n1nnnc1Sc1nnnn1-c1ccccc1	-46.4	·	·	·
O=C(c1ccco1)N1CCN(c2nnc(-c3ccccc3)c3ccccc23)CC1	?	43.1	17.8	?
CC(=O)c1cccc(N(C(=O)Cn2nnc3ccccc32)C(C(=O)NCc2ccccc2)c2ccccn2)c1 (configuration not stated)	?	-28.8	-11	-33.2
C=C[C@H]1C(C(=O)OCC)=CC[C@@H](c2ccccc2)N1S(=O)(=O)c1ccc(C)cc1	?	-61.5	?	57.0
SMILES	PGC1a acetyl up	Hep G6PC suppr	PCK1 hep suppr	Hep PGC-1a down
Fc1cccc(CN2C[C@@H]3N[C@H](C2)C3c2ccc(-c3ccccc3)cc2)c1 (some centres not stated)	-96.9	·	·	·
COc1ccc(N(C(=O)c2snc(C(N)=O)c2N)C(C(=O)NC2CCCCC2)c2ccc(F)cc2)c(OC)c1 (configuration not stated)	?	-19.5[8 µM]	119	71.7
COc1ccc(N(C(=O)c2snc(C(N)=O)c2N)C(C(=O)NC2CCCCC2)c2ccc(C)o2)cc1 (configuration not stated)	62.1*	-14.5	-44.9	37.1
O=C(CSc1nc2ccccc2c(=O)n1CC1CCCO1)N1CCN(c2ccccc2)CC1 (configuration not stated)	-42.5	·	·	·
CCCOc1ccc(C(=O)Nc2cccnc2)cc1	76.7*	-37.9	56.6	54.1
CCCCN(CC)CCCNC(=O)c1cc2c(=O)n(CC)c3ccccc3c2s1	?	i	214	172.3
CN(C)C(=O)c1ccc(-c2ccc([C@H]3[C@H]4CN(C(=O)CC5CC5)CC(=O)N4[C@H]3CO)cc2)cc1	-50.8	·	·	·
CCOc1ccccc1NC(=O)c1ccc2ccccc2c1	-88.2	·	·	·
O=C1C=CCCN1C(=O)/C=C/c1cccc(Br)c1	-46.4	·	·	·
O=C(Nc1ccc(F)cc1)N1CC(=O)N2[C@@H](CO)[C@@H](c3ccc(-c4ccccc4)cc3)[C@@H]2C1	-60.7	·	·	·
CC(=O)c1c(COC(=O)c2ccccc2)nc2ccccc2[n+]1[O-]	-55.2	·	·	·
